The nature of data set [1]: folding enthalpy; higher = less favourable; fluorescence melt of hairpins on a sequencing array, two-state fit. The conditions noted are these: sodium 0.088 M. In a few lines: (§1)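 Library hairpins on a sequenced MiSeq flow cell carried annealed Cy3 and quencher oligos, and their Cy3 fluorescence was imaged in 50 mM Na-HEPES pH 8.0 with 25 mM NaCl, in 2.5 °C steps up to 60 °C. Signals were normalised to Cy3 before quenching and to control constructs. Melting temperature and folding enthalpy were obtained from bootstrapped two-state fits, combined by inverse-variance weighting across four replicates, and the fitted temperatures were then raised by 9.35 °C to match UV melts.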

Data set [2] in a line: melting temperature; fluorescence melt of hairpins on a sequencing array, two-state fit, raised by 9.35 °C to match UV melts. Particulars: sodium 0.088 M. In a few lines:
as §1

Consider GAGCGTGGAAACACGCCC (.(((((....))))).), for which, in data set [1], the folding enthalpy was -7.9 kcal/mol. Further, the Tm in data set [2] stood at 47.9 °C.

Regarding GAGCGTGGAAACGCGCTC (((((.(....).))))), the folding enthalpy in data set [1] is -21.7 kcal/mol. For the same sequence, the Tm in data set [2] was 66.7 °C.

Turning to GAGCTACGAAAGTACTC (((.(((....)))))), in data set [1], the folding enthalpy was -21.3 kcal/mol. For the same sequence, the Tm in data set [2] was found to be 39.1 °C.

As to GAGCTAGAAATAGCTC ((((((....)))))), the folding enthalpy in data set [1] is -33.6 kcal/mol. Besides, the Tm in data set [2] turned out to be 53.4 °C.

Regarding GAGCTAGCGAAAGCTCTC (((..(((....)))))), in data set [1], the folding enthalpy was -17 kcal/mol. Besides, the Tm in data set [2] turned out to be 45.3 °C.

GAGCTCCGAAAGGACTC (((.(((....)))))): the folding enthalpy in data set [1] was -23.6 kcal/mol. The Tm in data set [2] came to 47.4 °C.

Take GAGCTCGGAAACGAACCC (.(.(((....))).).): the folding enthalpy in data set [1] was -4.42 kcal/mol. Also, in data set [2], the Tm turned out to be 19.5 °C.

Consider GAGCTGGGAAACCAACTC (((.(((....))).))), for which, in data set [1], the folding enthalpy is -32 kcal/mol. In addition, the Tm in data set [2] stood at 39.9 °C.

With GAGCTGGGAAACCAGTTC ((.((((....)))).)), the folding enthalpy in data set [1] was -24.4 kcal/mol. Moreover, the Tm in data set [2] amounted to 47.4 °C.

GAGCTGGGAAACTGGCTC ((((..(....)..)))): in data set [1], the folding enthalpy is -27.6 kcal/mol. In addition, the Tm in data set [2] came to 46.7 °C.

As for GAGCTTCCGAAAGGACTC (((..(((....)))))), the folding enthalpy in data set [1] is -27.4 kcal/mol. Further, the Tm in data set [2] amounted to 29.2 °C.

As to GAGCTTGGAAACAAGCTC (((((((....))))))), in data set [1], the folding enthalpy is -35.1 kcal/mol. In addition, the Tm in data set [2] came out at 67.8 °C.

Regarding GAGGAACCGAAAGGTCTC (((..(((....)))))), the folding enthalpy in data set [1] was -15.4 kcal/mol. For the same sequence, the Tm in data set [2] turned out to be 35.2 °C.

Take GAGGAAGGAAACTTCTTC ((.((((....)))).)): the folding enthalpy in data set [1] is -16.7 kcal/mol. In data set [2], the Tm amounted to 33.9 °C.

Take GAGGACCGAAAGGTCTC (((.(((....)))))): in data set [1], the folding enthalpy was -10.9 kcal/mol. Moreover, in data set [2], the Tm came out at 46.5 °C.

For the sequence GAGGACGAAAGTCGTCTC ((((((....)))..))), the folding enthalpy in data set [1] was -28.6 kcal/mol. In data set [2], the Tm was 52.2 °C.

As for GAGGACGAAAGTCTGCTC ((((((....)))..))), the folding enthalpy in data set [1] was -14.4 kcal/mol. Besides, the Tm in data set [2] came out at 39.2 °C.

For GAGGACGGAAACGTTCTC (((.(((....))).))), the folding enthalpy in data set [1] was -41.9 kcal/mol. The Tm in data set [2] came to 51.6 °C.

For GAGGAGGGAAACTTCCTC (((((.(....).))))), the folding enthalpy in data set [1] is -25.6 kcal/mol. Moreover, the Tm in data set [2] stood at 41.9 °C.

For GAGGATGGAAACGTCCTC (((((.(....).))))), in data set [1], the folding enthalpy was -34.9 kcal/mol. In addition, the Tm in data set [2] is 49.6 °C.

Turning to GAGGCACCGAAAGGTCTC (((..(((....)))))), the folding enthalpy in data set [1] was -11.5 kcal/mol. In data set [2], the Tm was found to be 31.3 °C.

Regarding GAGGCAGCGAAAGCTCTC (((..(((....)))))), the folding enthalpy in data set [1] was -10.2 kcal/mol. Also, the Tm in data set [2] was 31.8 °C.

GAGGCCGAAAGGCACCTC ((((((....)))..))): in data set [1], the folding enthalpy was -8.77 kcal/mol. Also, the Tm in data set [2] stood at 40 °C.

Regarding GAGGCCGAAAGGCATCTC ((((((....)))..))), in data set [1], the folding enthalpy was -17.1 kcal/mol. The Tm in data set [2] was 68.4 °C.

As to GAGGCCGCGAAAGCGCTC (((..(((....)))))), the folding enthalpy in data set [1] was -12.8 kcal/mol. Besides, the Tm in data set [2] amounted to 35 °C.

For GAGGCTGGAAACAACCTC ((((.((....)).)))), the folding enthalpy in data set [1] was -29.2 kcal/mol. Further, in data set [2], the Tm amounted to 41.8 °C.

On to GAGGCTGGAAACAGCCCC (.(((((....))))).), for which the folding enthalpy in data set [1] was -8.68 kcal/mol. The Tm in data set [2] amounted to 46.1 °C.

For GAGGCTGGAAACAGTCTC (((.(((....))).))), the folding enthalpy in data set [1] was -35.8 kcal/mol. In addition, in data set [2], the Tm came to 52.6 °C.

Turning to GAGGGAGCGAAAGCTCTC (((..(((....)))))), the folding enthalpy in data set [1] is -9.38 kcal/mol. Besides, in data set [2], the Tm came out at 42.8 °C.

As to GAGGGAGGAAACTCCCCC (.(((((....))))).), the folding enthalpy in data set [1] was -10.5 kcal/mol. For the same sequence, in data set [2], the Tm was 41.9 °C.

GAGGGCACGAAAGTGCTC (((..(((....)))))): the folding enthalpy in data set [1] was -7.41 kcal/mol. Further, the Tm in data set [2] came out at 44 °C.

Turning to GAGGGCGAAAGCCCACTC ((((((....)))..))), in data set [1], the folding enthalpy is -10.6 kcal/mol. Further, in data set [2], the Tm turned out to be 55.6 °C.

Turning to GAGGGCGGAAACGCCCCC (.(((((....))))).), in data set [1], the folding enthalpy is -5.82 kcal/mol. Also, the Tm in data set [2] was found to be 45.8 °C.

As to GAGGGGGAAACCCCTC ((((((....)))))), the folding enthalpy in data set [1] is -30 kcal/mol. For the same sequence, the Tm in data set [2] came out at 65.4 °C.

Regarding GAGGGTGAAAACCCTC ((((((....)))))), the folding enthalpy in data set [1] is -32.4 kcal/mol. The Tm in data set [2] turned out to be 64.2 °C.

In the case of GAGGGTGGAAACACCCTC (((((((....))))))), the folding enthalpy in data set [1] is -35 kcal/mol. Further, in data set [2], the Tm was determined as 68.7 °C.
